According to ChEMBL document CHEMBL6134900 (J Med Chem, 2025):
The source made the active and inactive calls. The rule behind the calls is not given here.

Columns and labels:
NCI-H2030 [1] = experiment: Synergistic antitumor activity against human NCI-H2030 cells harboring KRAS G12C mutant/SMARCA4 mutant assessed as inhibition of colony formation incubated for 8 days in presence of sotorasib by clonogenic growth assay; type: functional, cell-based; details: time 8.0 day
Method in brief: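 H2030 clonogenic assay over 8 days with 2-fold dilutions of sotorasib, test agent, or both. Crystal violet staining, total colony area normalized. Synergy scored as Bliss/Lowe consensus, >10 taken as synergy.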

[2] = biological target: T1, Protein cereblon/SWI/SNF-related matrix-associated actin-dependent regulator of chromatin subfamily A member 2 (Homo sapiens, UniProt P51531+Q96SW2); experiment: PROTAC activity at CRBN/SMARCA2 in human H322 cells harboring SMARCA4 mutant assessed as induction of SMARCA2 degradation at 0.1 uM in presence of bortezomib by immunoblot analysis; type: cell-based
[3] = biological target: T1, Protein cereblon/SWI/SNF-related matrix-associated actin-dependent regulator of chromatin subfamily A member 2; experiment: PROTAC activity at CRBN/SMARCA2 in human H322 cells harboring SMARCA4 mutant assessed as induction of SMARCA2 degradation at 0.1 uM in presence of Gen-1 by immunoblot analysis; type: cell-based
[4] = biological target: Transcriptional coactivator YAP1 (Homo sapiens) (UniProt P46937); experiment: Induction of YAP1 phosphorylation at S109 residue in human H322 cells harboring SMARCA4 mutant at 0.1 uM incubated for 96 hrs by immunoblot analysis; type: cell-based; details: filed as activator
Transcriptional coactivator YAP1 (Homo sapiens), sequence (P46937 whole entry): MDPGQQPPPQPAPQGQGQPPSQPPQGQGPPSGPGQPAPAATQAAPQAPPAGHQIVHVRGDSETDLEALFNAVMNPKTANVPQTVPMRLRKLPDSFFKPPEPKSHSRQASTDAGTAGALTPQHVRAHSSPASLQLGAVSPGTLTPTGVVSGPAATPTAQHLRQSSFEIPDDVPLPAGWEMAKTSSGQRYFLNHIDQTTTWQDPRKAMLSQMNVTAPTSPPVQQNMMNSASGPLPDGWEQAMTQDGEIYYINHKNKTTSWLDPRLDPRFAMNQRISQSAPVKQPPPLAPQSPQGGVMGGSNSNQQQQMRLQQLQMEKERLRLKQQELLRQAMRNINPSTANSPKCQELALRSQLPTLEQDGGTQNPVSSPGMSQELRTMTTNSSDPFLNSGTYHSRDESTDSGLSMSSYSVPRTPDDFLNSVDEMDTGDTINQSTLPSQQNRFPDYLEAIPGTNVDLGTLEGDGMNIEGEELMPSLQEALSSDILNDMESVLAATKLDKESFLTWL

NCI-H2030 [5] = experiment: Inhibition of ERK phosphorylation in human NCI-H2030 cells harboring KRAS G12C mutant/SMARCA4 mutant assessed as reduction in p-ERK level at 1.25 uM incubated for 48 hrs in presence of sotorasib by Western blotting analysis; type: cell-based
[6] = Half life in male CD-1 (ICR) mouse at 25 mg/kg, po measured up to 24 hrs by LC-MS/MS analysis; type: ADME, organism-based; details: in vivo
Method in brief: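 Single 25 mg/kg dose. IP vehicle was 5% DMSO/5% solutol/90% water at 1.25 mg/mL, final pH 4.39, clear solution. Oral vehicle was 0.5% methylcellulose/0.2% Tween 80 in water, opaque suspension. Plasma sampled at 0.25, 0.5, 1, 2, 4, 8 and 24 h. Plasma protein-precipitated with internal standard in acetonitrile, then LC-MS/MS. n = 3 mice per time point, mean.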

[7] = Toxicity in female athymic nude mouse xenografted with human NCI-H2023 cells harboring SMARCA4 mutant assessed as change in body weight at 5 mg/kg, po administered once daily via gavage for 19 days relative to control; type: organism-based; details: in vivo, 456 h, time 19 day
Method in brief: (§1)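 Cells (H1568 2 × 10^6, H2023 10 × 10^6, HCC515 5 × 10^6) in PBS:Matrigel 1:1, 200 μL, injected subcutaneously into flanks of 6–8-week-old females. Randomized at mean tumor volume 60 mm3 (H1568) or <200 mm3 (others). Dosed in 0.5% methylcellulose + 0.2–1% Tween-80, sonicated on ice. Caliper tumor volume and body weight tracked, mean ± SEM.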

[8] = Toxicity in female athymic nude mouse xenografted with human NCI-H2030 cells harboring SMARCA4 mutant assessed as change in body weight at 5 mg/kg, po administered once daily via gavage for 17 days relative to control; type: organism-based; details: in vivo, 408 h, time 17 day
Method in brief: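 10 × 10^6 H2030 cells in PBS:Matrigel 1:1, 200 μL, injected subcutaneously into flanks of 6–8-week-old females. Randomized at mean tumor volume <200 mm3. Oral gavage once daily in 10% DMSO, 40% PEG300, 1% Tween-80, 49% saline. Caliper tumor volume and body weight monitored, mean ± SEM.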

[9] = biological target: T1, Protein cereblon/SWI/SNF-related matrix-associated actin-dependent regulator of chromatin subfamily A member 2; experiment: PROTAC activity at CRBN/SMARCA2 in CRBN knockout human H322 cells harboring SMARCA4 mutant assessed as induction of SMARCA2 degradation at 0.1 uM by immunoblot analysis; type: cell-based
[10] = biological target: T1, Protein cereblon/SWI/SNF-related matrix-associated actin-dependent regulator of chromatin subfamily A member 2; experiment: PROTAC activity at CRBN/SMARCA2 in human H322 cells harboring SMARCA4 mutant assessed as induction of SMARCA2 degradation at 1 uM in presence of bortezomib by immunoblot analysis; type: cell-based
NCI-H2030 [11] = experiment: Synergistic antitumor activity against human NCI-H2030 cells harboring KRAS G12C mutant/SMARCA4 mutant assessed as cell growth inhibition at 1 uM incubated for 7 days in presence of sotorasib by Incucyte S3 analysis; type: functional, cell-based; details: time 7.0 day
Method in brief: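 H2030 cells plated at 500 per well and grown overnight at 37 °C. Treated with 3-fold dilutions of sotorasib, test agent, or both. Confluency imaged every 4 h for 7 days on IncuCyte S3. Synergy scored as Bliss/Lowe consensus, >10 taken as synergy.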

[12] = Antitumor activity against human NCI-H1568 cells harboring SMARCA4 mutant xenografted in female athymic nude mouse assessed as tumor growth inhibition at 40 mg/kg, po administered once daily via gavage for 13 days relative to control; type: functional; details: NCI-H1568, 312 h, time 13 day, read-out: TGI; method in brief: as §1
[13] = In vivo PROTAC activity at CRBN I391V mutant/SMARCA2 in mouse assessed as SMARCA2 degradation in spleen at 80 mg/kg, po administered once daily for 3 days and measured at 24 hrs post last dose by Western blotting analysis relative to control; type: functional; details: time 3 day
Method in brief: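 CrbnI391V mice given 10, 20, 40 or 80 mg/kg or vehicle orally once daily for 3 days. Euthanised 24 h after the last dose. Spleen SMARCA2 measured by Western blot with actin as loading control, relative to vehicle. Plasma drug level measured at the same time.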

[14] = Drug concentration in C57BL/6 mouse plasma at 5 mg/kg, po administered once daily for 3 days and measured at 24 hrs post last dose; type: ADME, organism-based; details: time 3 day
Method in brief: (§2)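 Oral dosing once daily for 3 days: 5–80 mg/kg in C57BL/6 mice, 10–80 mg/kg in CrbnI391V mice. Euthanized 24 h after last dose. Plasma drug level measured. Spleen SMARCA2 by Western blot against actin loading control, relative to vehicle.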

NCI-H2030 [15] = experiment: Inhibition of ERK phosphorylation in human NCI-H2030 cells harboring KRAS G12C mutant/SMARCA4 mutant assessed as reduction in p-ERK level at 1.25 uM incubated for 72 hrs in presence of sotorasib by Western blotting analysis; type: cell-based
[16] = In vivo PROTAC activity at CRBN/SMARCA2 in C57BL/6 mouse assessed as induction of SMARCA2 degradation in spleen at 80 mg/kg, po administered once daily via gavage for 3 days by Western blotting analysis relative to control; type: functional; details: time 3 day; method in brief: as §2
[17] = biological target: T1, Protein cereblon/SWI/SNF-related matrix-associated actin-dependent regulator of chromatin subfamily A member 2; experiment: PROTAC activity at CRBN/SMARCA2 in human H322 cells harboring SMARCA4 mutant assessed as induction of SMARCA2 degradation at 1 uM in presence of MLN4924 by immunoblot analysis; type: cell-based
[18] = Toxicity in immunocompromised mouse xenografted with human NCI-H1568 cells assessed as change in body weight at 80 mg/kg, administered once daily for 21 days; type: organism-based; details: in vivo, 504 h, time 21 day
[19] = Drug metabolism in mouse liver microsomes assessed as oxidative dealkylation and mono-oxygenation mediated M3 metabolite formation at 10 uM incubated for 60 mins by LC-UV-HRMS analysis; type: ADME, Microsome; details: 1 h
Method in brief: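 Compound at 10 μM incubated with mouse liver microsomes at 37 °C for 60 min. Metabolites detected by LC-UV-HRMS, structures proposed from MS and MS2 data, and each metabolite given as a percentage.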

Compound	Activity (NCI-H2030 [1])	Activity [2]	Activity [3]	Activity [4]	inhibition (NCI-H2030 [5])	t1/2 [6]	Activity [7]	Activity [8]	Activity [9]	Activity [10]	Activity (NCI-H2030 [11])	inhibition in vivo at 40 mg/kg [12]	Activity [13]	concentration at 72 h [14]	inhibition (NCI-H2030 [15])	Activity [16]	Activity [17]	Activity [18]	Drug metabolism [19]
Nc1nnc(-c2ccccc2O)cc1N1CCN(Cc2ccc(N3CCN(CCOc4cccc5c4C(=O)N(C4CCC(=O)NC4=O)C5=O)CC3)c(F)c2)CC1 (centres undefined)	Active	inactive	inactive	Active	Active	6 h	< 10%	< 20%	inactive										
Nc1nnc(-c2ccccc2O)cc1N1CCN(Cc2ccc(N3CCC(CN4CCN(c5ccc6c(c5)C(=O)N(C5CCC(=O)NC5=O)C6=O)CC4)CC3)c(F)c2)CC1 (centres undefined)										inactive	Active; Robust Synergistic Growth Inhibition Observed	27.6%	81%	~100 nM	Active	70%	inactive	Non-toxic	metabolite_detected
